Test results: ChEMBL document CHEMBL4017487, “Design and Synthesis of γ- and δ-Lactam M1 Positive Allosteric Modulators (PAMs): Convulsion and Cholinergic Toxicity of an M1-Selective PAM with Weak Agonist Activity” (J Med Chem, 2017)

Legend:
Canis familiaris [1] = test: Unbound Cmax in dog plasma at 15 mg/kg, po administered as single dose using spray dried dispersion formulation; type: ADME, organism-based, Canis lupus familiaris; details: in vivo
[2] = Half life in dog at 0.5 mg/kg, po administered as single dose; type: ADME, organism-based, Canis lupus familiaris; details: in vivo
Summary of the method: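 Dog, single oral dose of 0.5 mg/kg as a suspension in 0.5% methylcellulose. Half-life taken after the oral dose.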

[3] = Ratio of unbound AUC in dog brain to plasma at 0.5 mg/kg, po or 0.1 mg/kg, iv administered as single bolus dose; type: ADME, organism-based, Canis lupus familiaris
[4] = Selectivity ratio of EC50 for human muscarinic acetylcholine receptor M5 expressed in CHO cells to EC50 for human muscarinic acetylcholine receptor M1 expressed in CHO cells; type: ADME, cell-based
[5] = Unbound plasma concentration in rat at 2 mg/kg, po or 0.5 mg/kg, iv administered as single bolus dose; type: ADME, organism-based
Summary of the method: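 Rat PK: IV bolus given as a solution, 0.5 mg/kg in 20% HPBCD; oral dose given as a suspension, 2 mg/kg in 0.5% methylcellulose. Fraction unbound in plasma determined.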

[6] = Oral bioavailability in dog at 0.5 mg/kg administered as single dose; type: ADME, organism-based, Canis lupus familiaris; details: in vivo
[7] = biological target: T1, Muscarinic acetylcholine receptor M5 (Homo sapiens, UniProt P08912); test: Agonist activity at human muscarinic acetylcholine receptor M5 expressed in CHO cells assessed as increase in calcium mobilization incubated for 10 mins by Fluo-8-AM dye based FLIPR assay; type: cell-based
T1 sequence (P08912 whole entry): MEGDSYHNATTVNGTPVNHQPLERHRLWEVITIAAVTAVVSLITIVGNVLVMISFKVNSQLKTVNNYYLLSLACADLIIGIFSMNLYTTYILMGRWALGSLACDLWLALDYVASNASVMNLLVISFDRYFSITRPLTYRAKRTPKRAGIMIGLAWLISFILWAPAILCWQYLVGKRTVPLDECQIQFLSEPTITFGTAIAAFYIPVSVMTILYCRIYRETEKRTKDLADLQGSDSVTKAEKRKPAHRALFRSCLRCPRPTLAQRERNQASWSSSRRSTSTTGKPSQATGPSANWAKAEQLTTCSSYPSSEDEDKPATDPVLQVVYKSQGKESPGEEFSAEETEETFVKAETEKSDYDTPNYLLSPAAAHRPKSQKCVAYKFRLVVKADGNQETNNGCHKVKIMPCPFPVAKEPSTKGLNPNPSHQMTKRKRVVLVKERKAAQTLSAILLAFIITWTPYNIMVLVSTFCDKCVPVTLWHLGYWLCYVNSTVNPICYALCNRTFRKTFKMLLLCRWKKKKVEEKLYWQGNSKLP
Summary of the method: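 Recombinant functional human M2–M5 assays, each run in agonist and PAM modes at concentrations up to 10 μM.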

[8] = Ratio of AUC in dog brain to plasma at 0.5 mg/kg, po or 0.1 mg/kg, iv administered as single bolus dose; type: ADME, organism-based, Canis lupus familiaris; details: read-out: Ratio AUC
Summary of the method: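 Brain/plasma ratio computed from AUC of total drug in brain and total drug in plasma.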

Canis familiaris [9] = test: Toxicity in dog assessed as death at 5 mg/kg, po administered as single dose using spray dried dispersion formulation after 1 day; type: organism-based, Canis lupus familiaris; details: in vivo, 24 h
Summary of the method: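 Single oral dose in dogs, 1/sex/dose. Spray-dried dispersion formulation: 23% drug loading with 0.5% methylcellulose and 100 mM citrate buffer. Clinical signs were recorded by hours postdose, with animals checked the next morning. Necropsy was performed.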

[10] = biological target: Dual 3',5'-cyclic-AMP and -GMP phosphodiesterase 11A (Homo sapiens, UniProt Q9HCR9); test: Inhibition of PDE11A4 (unknown origin)
[11] = biological target: T2, Muscarinic acetylcholine receptor M1 (Homo sapiens, UniProt P11229); test: Agonist activity at human muscarinic acetylcholine receptor M1 expressed in CHO cells at 30 uM by beta-arrestin recruitment assay relative to acetylcholine; type: cell-based
T2 sequence (P11229 whole entry): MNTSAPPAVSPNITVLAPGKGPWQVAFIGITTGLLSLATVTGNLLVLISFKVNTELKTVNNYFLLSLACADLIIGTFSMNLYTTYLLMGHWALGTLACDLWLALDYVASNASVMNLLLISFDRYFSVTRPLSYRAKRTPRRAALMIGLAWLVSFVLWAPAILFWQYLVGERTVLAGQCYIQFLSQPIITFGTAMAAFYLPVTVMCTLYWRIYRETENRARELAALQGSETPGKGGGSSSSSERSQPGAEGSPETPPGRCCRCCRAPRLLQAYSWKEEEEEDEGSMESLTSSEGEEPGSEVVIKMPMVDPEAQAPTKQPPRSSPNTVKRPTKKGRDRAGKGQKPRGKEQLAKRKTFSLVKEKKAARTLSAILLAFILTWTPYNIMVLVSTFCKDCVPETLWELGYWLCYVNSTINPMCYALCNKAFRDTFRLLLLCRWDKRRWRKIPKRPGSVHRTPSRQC

Canis familiaris [12] = test: Toxicity in dog assessed as unbound Cmax in brain required to show convulsions at 15 mg/kg, po administered as single dose using spray dried dispersion formulation; type: organism-based, Canis lupus familiaris; details: in vivo
Rattus norvegicus = test: Unbound AUC (0 to 24 hrs) in rat plasma at 1 mg/kg, po administered as single dose; type: ADME, organism-based; details: in vivo
Summary of the method: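 Rats (3/sex/dose) dosed orally once, 1 or 5 mg/kg as a 0.5% methylcellulose suspension.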

Canis familiaris [13] = test: Cholinergic toxicity in dog assessed as watery stool at 5 mg/kg, po administered as single dose using shydroxypropyl cellulose/docusate sodium formulation after 0.5 to 1.3 hrs; type: organism-based, Canis lupus familiaris; details: in vivo
Summary of the method: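 Single-dose oral dose-escalation study, 1 dog/sex/dose. The 5 mg/kg dose was given as a nanosuspension in hydroxypropyl cellulose SL with 0.05% docusate sodium in purified water. Cholinergic clinical signs were recorded at approximate hours postdose, alongside unbound plasma Cmax.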

[14] = biological target: T2, Muscarinic acetylcholine receptor M1; test: Activity at human muscarinic acetylcholine receptor M1 expressed in CHO cells by beta-arrestin recruitment assay; type: cell-based
Brain = test: Unbound brain concentration in scopolamine-induced memory impairment Wistar rat model at 1 mg/kg, sc measured after 1.25 hrs by LC-MS/MS analysis; type: ADME, organism-based; details: in vivo
[15] = Clearance in dog at 0.1 mg/kg, iv administered as single bolus dose; type: ADME, organism-based, Canis lupus familiaris; details: in vivo

Dual 3',5'-cyclic-AMP and -GMP phosphodiesterase 11A, sequence (Q9HCR9 whole entry): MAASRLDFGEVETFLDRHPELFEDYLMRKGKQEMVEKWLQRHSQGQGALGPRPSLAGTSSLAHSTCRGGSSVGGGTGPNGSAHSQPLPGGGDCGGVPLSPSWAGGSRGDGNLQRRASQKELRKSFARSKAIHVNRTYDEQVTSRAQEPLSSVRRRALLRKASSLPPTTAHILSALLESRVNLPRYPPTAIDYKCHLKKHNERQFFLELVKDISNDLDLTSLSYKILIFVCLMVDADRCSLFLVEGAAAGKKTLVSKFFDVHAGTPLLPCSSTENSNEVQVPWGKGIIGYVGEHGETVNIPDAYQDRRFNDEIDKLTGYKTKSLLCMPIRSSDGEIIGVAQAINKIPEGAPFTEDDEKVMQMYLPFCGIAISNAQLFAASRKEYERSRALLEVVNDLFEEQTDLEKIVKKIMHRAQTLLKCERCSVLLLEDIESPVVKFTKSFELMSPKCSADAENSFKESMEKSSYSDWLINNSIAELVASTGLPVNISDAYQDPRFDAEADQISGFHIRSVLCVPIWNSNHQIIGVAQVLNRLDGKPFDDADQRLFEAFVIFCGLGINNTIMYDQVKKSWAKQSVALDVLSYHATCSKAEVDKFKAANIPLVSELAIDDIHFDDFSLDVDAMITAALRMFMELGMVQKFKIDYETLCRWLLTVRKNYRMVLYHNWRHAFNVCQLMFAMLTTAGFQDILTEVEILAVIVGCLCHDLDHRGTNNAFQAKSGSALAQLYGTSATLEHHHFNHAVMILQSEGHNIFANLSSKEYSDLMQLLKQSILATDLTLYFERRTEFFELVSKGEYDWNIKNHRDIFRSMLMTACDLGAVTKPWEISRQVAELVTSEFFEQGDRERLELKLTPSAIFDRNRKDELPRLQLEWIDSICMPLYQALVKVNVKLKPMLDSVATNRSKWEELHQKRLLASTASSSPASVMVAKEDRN

## Cc1cc2c(cc1Cc1ccc(-c3cocn3)cc1)C(=O)N([C@H]1CCOC[C@@H]1O)C2
Canis familiaris [1]
  fCmax: 1067 nM
[2]
  half-life: 7.3 h
[3]
  Kp uu: 0.3
[4]
  Ratio EC50: > 200
[5]
  fraction unbound: 0.035
[6]
  bioavailability: 65%
[7]
  EC50: > 10 µM
[8]
  Kp: 0.7
Canis familiaris [9]
  Activity: Toxic
[10]
  IC50: 5.06 µM
[11]
  Activity: 50%
Canis familiaris [12]
  fCmax: 320 nM
Rattus norvegicus
  fAUC: 1.048 µM·h
Canis familiaris [13]
  Activity: Toxic
[14]
  Kb: 8 µM
Brain
  Drug uptake(free): 13 nM
[15]
  clearance: 1.7 mL/min/kg
